What is called IC50 is the point on the concentration scale where inhibition reaches its midpoint.

Assay [1] concerns the target Neuronal acetylcholine receptor; alpha9/alpha10 (Homo sapiens, UniProt Q9GZZ6+Q9UGM1). The assay is described as follows: Inhibition of human alpha9alpha10 nAChR expressed in xenopus oocytes assessed as inhibition of Ach- induced response at -70 mV holding potential and measured for 1 to 5 days in presence of Ach stimulation by voltage-clamp based electrophysiological method. The format is cell-based, Oocyte. Summed up: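 Two-electrode voltage clamp on Xenopus oocytes expressing human α9α10, recorded 1–5 d after injection. Held at −70 mV at room temperature in Ca²⁺-containing ND-96. A 1 s pulse of 100 µM ACh was given every 60 s and peptide was flowed on. IC50 with 95% CI from 3–5 separate oocytes.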

Assay [2] concerns the target Nicotinic acetylcholine receptor alpha9/alpha10 (Rattus norvegicus, UniProt P43144+Q9JLB5). The format is cell-based, Oocyte.

Sequence of Neuronal acetylcholine receptor; alpha9/alpha10 (Q9UGM1 whole entry): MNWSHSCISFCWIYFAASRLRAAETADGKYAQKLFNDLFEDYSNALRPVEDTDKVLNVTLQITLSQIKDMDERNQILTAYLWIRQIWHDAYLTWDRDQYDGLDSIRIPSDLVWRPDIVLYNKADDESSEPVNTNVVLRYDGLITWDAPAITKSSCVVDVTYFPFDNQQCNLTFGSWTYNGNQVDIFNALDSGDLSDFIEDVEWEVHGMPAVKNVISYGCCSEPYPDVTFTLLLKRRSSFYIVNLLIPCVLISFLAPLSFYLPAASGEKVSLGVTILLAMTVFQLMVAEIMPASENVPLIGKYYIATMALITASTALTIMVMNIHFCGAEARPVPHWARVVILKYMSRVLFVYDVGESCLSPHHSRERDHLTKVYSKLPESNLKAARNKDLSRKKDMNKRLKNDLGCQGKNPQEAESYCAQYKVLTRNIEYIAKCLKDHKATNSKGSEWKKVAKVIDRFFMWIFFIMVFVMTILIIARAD
Sequence of Neuronal acetylcholine receptor; alpha9/alpha10 (Q9GZZ6 whole entry): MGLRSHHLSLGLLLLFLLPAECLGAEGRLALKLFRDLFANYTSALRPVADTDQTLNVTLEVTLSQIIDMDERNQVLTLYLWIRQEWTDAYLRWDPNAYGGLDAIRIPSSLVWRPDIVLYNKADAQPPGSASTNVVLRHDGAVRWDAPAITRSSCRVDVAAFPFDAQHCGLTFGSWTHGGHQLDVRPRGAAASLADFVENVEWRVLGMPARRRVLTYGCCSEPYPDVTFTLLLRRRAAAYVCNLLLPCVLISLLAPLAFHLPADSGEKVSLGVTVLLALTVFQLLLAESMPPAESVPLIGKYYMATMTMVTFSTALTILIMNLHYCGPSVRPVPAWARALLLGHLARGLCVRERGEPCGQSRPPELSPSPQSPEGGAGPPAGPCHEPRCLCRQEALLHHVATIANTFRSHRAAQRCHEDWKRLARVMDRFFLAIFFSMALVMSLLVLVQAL
Sequence of Nicotinic acetylcholine receptor alpha9/alpha10 (P43144 whole entry): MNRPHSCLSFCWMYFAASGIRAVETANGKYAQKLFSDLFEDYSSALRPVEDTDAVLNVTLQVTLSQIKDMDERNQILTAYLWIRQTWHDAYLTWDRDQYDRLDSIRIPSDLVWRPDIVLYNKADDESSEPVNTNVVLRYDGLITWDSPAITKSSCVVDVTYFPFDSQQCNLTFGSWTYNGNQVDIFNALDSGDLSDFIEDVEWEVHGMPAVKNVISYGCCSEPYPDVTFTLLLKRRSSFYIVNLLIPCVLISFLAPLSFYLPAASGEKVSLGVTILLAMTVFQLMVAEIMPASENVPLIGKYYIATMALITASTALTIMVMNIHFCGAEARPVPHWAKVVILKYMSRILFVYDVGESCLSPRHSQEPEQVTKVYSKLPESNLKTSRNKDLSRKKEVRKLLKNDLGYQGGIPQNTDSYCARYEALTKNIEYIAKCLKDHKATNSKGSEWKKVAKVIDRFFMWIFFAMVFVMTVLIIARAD
Sequence of Nicotinic acetylcholine receptor alpha9/alpha10 (Q9JLB5 whole entry): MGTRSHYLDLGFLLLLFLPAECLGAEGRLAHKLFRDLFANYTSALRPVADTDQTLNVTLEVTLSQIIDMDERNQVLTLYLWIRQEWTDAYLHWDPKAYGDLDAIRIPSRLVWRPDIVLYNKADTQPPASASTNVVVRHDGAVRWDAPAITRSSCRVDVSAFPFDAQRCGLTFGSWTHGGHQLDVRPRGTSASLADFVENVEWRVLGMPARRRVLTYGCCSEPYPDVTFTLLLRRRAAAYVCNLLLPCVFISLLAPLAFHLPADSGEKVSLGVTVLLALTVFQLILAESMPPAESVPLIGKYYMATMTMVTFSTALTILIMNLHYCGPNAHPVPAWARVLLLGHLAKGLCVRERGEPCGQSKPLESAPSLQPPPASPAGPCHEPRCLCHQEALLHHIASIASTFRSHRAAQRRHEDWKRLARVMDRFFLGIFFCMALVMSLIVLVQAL

Consider `C[C@@H](O)[C@@H]1NC(=O)[C@H]2NC(=O)[C@H](NC(=O)CN)CSSC[C@H](NC(=O)[C@H](CCCNC(=N)N)NC(=O)[C@@H]3CCCN3C(=O)[C@H](CC(=O)O)NC1=O)C(=O)N[C@@H](CCCNC(=N)N)C(=O)N[C@@H](Cc1ccc(O)c(I)c1)C(=O)N[C@@H](CCCN)C(=O)N[C@H](C(=O)N[C@H](CC(=O)N[C@@H](CCCNC(N)=O)C(=O)O)Cc1ccc(O)cc1)CSSC2(C)C`, for which the IC50 in assay [1] turned out to be 0.26 nM.

For the molecule `C[C@@H](O)[C@@H]1NC(=O)[C@H]2NC(=O)[C@H](NC(=O)CN)CSSC[C@H](NC(=O)[C@H](CCCNC(=N)N)NC(=O)[C@@H]3CCCN3C(=O)[C@H](CC(=O)O)NC1=O)C(=O)N[C@@H](CCCNC(=N)N)C(=O)N[C@@H](Cc1ccc(O)c(I)c1)C(=O)N[C@@H](CCCN)C(=O)N[C@H](C(=O)N[C@H](CC(=O)N[C@H](CCCNC(=N)N)C(=O)O)Cc1ccc(O)cc1)CSSC2(C)C`, the IC50 in assay [1] turned out to be 4 nM.

Consider `C[C@@H](O)[C@@H]1NC(=O)[C@@H]2CSSC[C@@H](C(=O)N[C@@H](Cc3ccc(O)cc3)C(=O)O)NC(=O)[C@H](CCC(N)=O)NC(=O)[C@H](Cc3ccc(O)c(I)c3)NC(=O)[C@H](CCCNC(N)=O)NC(=O)[C@@H](NC(=O)[C@H](CCCNC(=N)N)NC(=O)[C@@H]3CCCN3C(=O)[C@H](CC(=O)O)NC1=O)C(C)(C)SSC[C@@H](NC(=O)CN)C(=O)N2`, for which, in assay [1], the IC50 is > 1000 nM.

As to `C[C@@H](O)[C@@H]1NC(=O)[C@@H]2CSSC[C@@H](C(=O)N[C@@H](Cc3ccc(O)cc3)C(=O)O)NC(=O)[C@H](CCC(N)=O)NC(=O)[C@H](Cc3ccc(O)c(I)c3)NC(=O)[C@H](CCCNC(=N)N)NC(=O)[C@H](CSSC[C@@H](NC(=O)CN)C(=O)N2)NC(=O)[C@H](CCCNC(N)=O)NC(=O)[C@@H]2CCCN2C(=O)[C@H](CC(=O)O)NC1=O`, the IC50 in assay [1] turned out to be 1.4 nM.

In the case of `N=C(N)NCCC[C@H](NC(=O)[C@@H]1CSSC[C@@H]2NC(=O)[C@@H](NC(=O)CN)CSSC[C@H](NC(=O)[C@H](CCCNC(=N)N)NC(=O)[C@@H]3CCCN3C(=O)[C@H](CC(=O)O)NC(=O)[C@H](CO)NC2=O)C(=O)N[C@@H](CCCNC(N)=O)C(=O)N[C@@H](Cc2ccc(O)cc2)C(=O)N[C@@H](CCCNC(=N)N)C(=O)N1)C(=O)O`, in assay [2], the IC50 is 1.49 nM.

As to `C[C@@H](O)[C@@H]1NC(=O)[C@H]2NC(=O)[C@H](NC(=O)CN)CSSC[C@H](NC(=O)[C@H](CCCNC(=N)N)NC(=O)[C@@H]3CCCN3C(=O)[C@H](CC(=O)O)NC1=O)C(=O)N[C@@H](CCCNC(=N)N)C(=O)N[C@@H](Cc1ccc(O)c(I)c1)C(=O)N[C@@H](CCCN)C(=O)N[C@H](C(=O)N[C@H](CC(=O)N[C@@H](CCCN)C(=O)O)Cc1ccc(O)cc1)CSSC2(C)C`, the IC50 in assay [1] is 0.34 nM.

For `C[C@@H](O)[C@@H]1NC(=O)[C@H]2NC(=O)[C@H](NC(=O)CN)CSSC[C@H](NC(=O)[C@H](CCCNC(=N)N)NC(=O)[C@@H]3CCCN3C(=O)[C@H](CC(=O)O)NC1=O)C(=O)N[C@@H](CCCNC(=N)N)C(=O)N[C@@H](Cc1ccc(O)c(I)c1)C(=O)N[C@@H](CCCN)C(=O)N[C@H](C(=O)N[C@H](CC(=O)N[C@@H](CCCCN)C(=O)O)Cc1ccc(O)cc1)CSSC2(C)C`, in assay [1], the concentration for half-maximal inhibition (IC50) was determined as 0.36 nM.

Consider `C[C@@H](O)[C@@H]1NC(=O)[C@H]2NC(=O)[C@H](NC(=O)CN)CSSC[C@H](NC(=O)[C@H](CCCNC(=N)N)NC(=O)[C@@H]3CCCN3C(=O)[C@H](CC(=O)O)NC1=O)C(=O)N[C@@H](CCCNC(N)=O)C(=O)N[C@@H](Cc1ccc(O)c(I)c1)C(=O)N[C@@H](CCC(N)=O)C(=O)N[C@H](C(=O)N[C@@H](Cc1ccc(O)cc1)C(=O)O)CSSC2(C)C`, for which the IC50 in assay [1] was 1.3 nM.

Consider `C[C@@H](O)[C@@H]1NC(=O)[C@H]2NC(=O)[C@H](NC(=O)CN)CSSC[C@H](NC(=O)[C@H](CCCNC(=N)N)NC(=O)[C@@H]3CCCN3C(=O)[C@H](CC(=O)O)NC1=O)C(=O)N[C@@H](CCCNC(=N)N)C(=O)N[C@@H](Cc1ccc(O)c(I)c1)C(=O)N[C@@H](CCCN)C(=O)N[C@H](C(=O)N[C@H](CC(=O)N[C@@H](CCC(=O)O)C(=O)O)Cc1ccc(O)cc1)CSSC2(C)C`, for which the IC50 in assay [1] stood at 0.4 nM.

The record behind these values is ChEMBL document CHEMBL5214907 (J Med Chem, 2021).
